Bounds are passed on as bounds.

For orientation: ED50 means the midpoint of the dose-response relation. As usually defined, the IC50 is the concentration that inhibits the measured activity by half. A low value points to greater potency in that assay. What is called pKB is the KB on a negative log10 scale, so that one unit is a factor of ten. Higher therefore signals a small KB.

Experiment [1] has as its system Mus musculus. As to the kind of experiment: In vivo antinociceptive activity was determined using mouse acetylcholine induced abdominal constriction test following subcutaneous administration; range (0.000033-0.000241). The format is functional. As to conditions: Abdomen, sc; call rule not given here. The procedure, abridged:
(§1)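 Mice given compound by subcutaneous injection, then challenged with acetylcholine to induce abdominal constrictions. Antinociceptive ED50 determined in mg/kg sc, with a bracketed range reported alongside.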

Experiment [2] has as its system Mus musculus. The experiment in a line: In vivo antinociceptive activity was determined using mouse acetylcholine induced abdominal constriction test following subcutaneous administration; range (0.04-0.15). The experiment is classed as functional. To be noted: Abdomen, sc. The method in brief:
as §1

For experiment [3], the species on record is Rattus norvegicus. As to the kind of experiment: Agonistic/Antagonistic activity in rat vas deferens (RVD) at 10e-5 M; not active. The format is functional.
A short description of experiment [4]: In vitro agonist activity at kappa opioid receptor in rabbit vas deferens.
Experiment [5] concerns Mus musculus. As to the kind of experiment: In vivo antinociceptive activity was determined using mouse acetylcholine induced abdominal constriction test following subcutaneous administration; range (0.0003-0.002). The format is functional. As to conditions: Abdomen, sc. The method in brief: as §1
In experiment [6] the test system is Mus musculus. The experiment in a line: In vivo antinociceptive activity was determined using mouse acetylcholine induced abdominal constriction test following subcutaneous administration; range (0.00012-0.00045). The experiment is classed as functional. To be noted: Abdomen, sc. The method in brief: as §1
The target in another experiment is Mu-type opioid receptor (Rattus norvegicus, UniProt P33535). The experiment in a line: In vitro inhibitory activity against mu specific tissue of rat vas deferens. The experiment is classed as functional, tissue-based.
Mu-type opioid receptor, sequence (P33535 whole entry): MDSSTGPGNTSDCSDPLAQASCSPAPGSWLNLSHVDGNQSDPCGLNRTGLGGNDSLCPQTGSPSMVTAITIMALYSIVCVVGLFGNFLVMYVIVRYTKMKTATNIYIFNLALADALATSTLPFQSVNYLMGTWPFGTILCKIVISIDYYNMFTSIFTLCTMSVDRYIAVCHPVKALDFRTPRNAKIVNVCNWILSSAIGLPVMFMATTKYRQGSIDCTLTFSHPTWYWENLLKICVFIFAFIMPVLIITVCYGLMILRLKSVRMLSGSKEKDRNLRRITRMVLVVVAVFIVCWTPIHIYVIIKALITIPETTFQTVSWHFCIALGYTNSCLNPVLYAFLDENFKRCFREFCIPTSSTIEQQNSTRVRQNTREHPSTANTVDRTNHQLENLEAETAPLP
For experiment [7], the target named is Kappa-type opioid receptor (Homo sapiens) (UniProt P41145). As to conditions: Oryctolagus cuniculus; Vas deferens.
Kappa-type opioid receptor (Homo sapiens), sequence (P41145 whole entry): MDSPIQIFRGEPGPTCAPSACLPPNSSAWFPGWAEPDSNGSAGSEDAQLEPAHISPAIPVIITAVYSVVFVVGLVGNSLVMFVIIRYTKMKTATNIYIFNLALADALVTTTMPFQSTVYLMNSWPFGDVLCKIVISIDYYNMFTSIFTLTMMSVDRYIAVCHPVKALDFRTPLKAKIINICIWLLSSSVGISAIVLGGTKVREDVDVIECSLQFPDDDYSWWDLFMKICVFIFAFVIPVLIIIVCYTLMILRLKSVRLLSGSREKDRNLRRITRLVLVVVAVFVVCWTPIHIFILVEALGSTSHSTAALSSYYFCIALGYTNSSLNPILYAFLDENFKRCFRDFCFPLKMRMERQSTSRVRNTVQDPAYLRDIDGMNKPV
Experiment [8] deals with Rattus norvegicus. As to the kind of experiment: In vivo antinociceptive activity was determined using rat paw pressure test following subcutaneous administration; range (0.00058-0.0014). The experiment is classed as functional. As to conditions: sc.
Experiment [9] has as its system Mus musculus. The experiment in a line: In vivo antinociceptive activity was determined using mouse acetylcholine induced abdominal constriction test following subcutaneous administration; range (0.00027-0.00086). The experiment is classed as functional. To be noted: Abdomen, sc. The method in brief: as §1
In experiment [10] the test system is Mus musculus. As to the kind of experiment: In vivo antinociceptive activity was determined using mouse acetylcholine induced abdominal constriction test following oral administration; range (0.005-0.035). As to conditions: Abdomen. The experiment is classed as functional.
Experiment [11] has as its system Mus musculus. As to the kind of experiment: In vivo antinociceptive activity was determined using mouse acetylcholine induced abdominal constriction test following subcutaneous administration; range (0.03-0.08). The experiment is classed as functional. To be noted: Abdomen, sc. The method in brief:
as §1

Experiment [12] concerns Mus musculus. The experiment in a line: In vivo antinociceptive activity was determined using mouse acetylcholine induced abdominal constriction test following subcutaneous administration; range (0.002-0.007). The format is functional. As to conditions: Abdomen, sc. The procedure, abridged: as §1
Experiment [13] relates to Mus musculus. As to the kind of experiment: In vivo antinociceptive activity was determined using mouse acetylcholine induced abdominal constriction test following subcutaneous administration; range (0.20-1.09). The format is functional. As to conditions: Abdomen, sc. The method in brief:
as §1

Experiment [14] concerns Mus musculus. As to the kind of experiment: In vivo antinociceptive activity was determined using mouse acetylcholine induced abdominal constriction test following subcutaneous administration. To be noted: Abdomen, sc. The experiment is classed as functional. The procedure, abridged: as §1
Experiment [15] deals with Mus musculus. As to the kind of experiment: In vivo antinociceptive activity was determined using mouse acetylcholine induced abdominal constriction test following subcutaneous administration; range (0.01-0.02). The format is functional. To be noted: Abdomen, sc. The method in brief: as §1
Experiment [16] has as its system Mus musculus. The experiment in a line: In vivo antinociceptive activity was determined using mouse acetylcholine induced abdominal constriction test following subcutaneous administration; range (0.12-0.48). The experiment is classed as functional. As to conditions: Abdomen, sc. The procedure, abridged:
as §1

In experiment [17] the test system is Mus musculus. As to the kind of experiment: In vivo antinociceptive activity was determined using mouse acetylcholine induced abdominal constriction test following subcutaneous administration; range (0.007-0.018). The experiment is classed as functional. As to conditions: Abdomen, sc. The method in brief:
as §1

Experiment [18] has as its system Mus musculus. The experiment in a line: In vivo antinociceptive activity was determined using mouse acetylcholine induced abdominal constriction test following subcutaneous administration; range (0.059-0.173). The experiment is classed as functional. As to conditions: Abdomen, sc. The method in brief:
as §1

For experiment [19], the system named is Mus musculus. The experiment in a line: In vivo antinociceptive activity was determined using mouse acetylcholine induced abdominal constriction test following subcutaneous administration; range (0.012-0.032). To be noted: Abdomen, sc. The experiment is classed as functional. The method in brief: as §1
In experiment [20] the test system is Mus musculus. As to the kind of experiment: In vivo antinociceptive activity was determined using mouse acetylcholine induced abdominal constriction test following subcutaneous administration; range (0.015-0.037). The format is functional. To be noted: Abdomen, sc. The procedure, abridged:
as §1

Experiment [21] concerns Mus musculus. The experiment in a line: In vivo antinociceptive activity was determined using mouse acetylcholine induced abdominal constriction test following subcutaneous administration; range (0.024-0.066). The format is functional. To be noted: Abdomen, sc. The procedure, abridged:
as §1

`COC(=O)N1CCN(C(=O)Cc2ccc(Cl)c(Cl)c2)C(CN2CC=CCC2)C1` (stereo not drawn) displayed an ED50 with Mus musculus [1] of 0.096 µg/kg.
`CC(=O)N1CCN(C(=O)Cc2ccc(Cl)c(Cl)c2)C(CN2CCCC2)C1` (stereo not drawn) gave an ED50 in the experiment on Mus musculus [2] of 80 µg/kg. For the same molecule, the IC50 entry in the experiment filed under Rattus norvegicus [3] is reported as “Not Active”.
In experiment [4], `O=C(Cc1ccc(Cl)c(Cl)c1)N1CCC2(CC1CN1CCCC1)OCCO2` (stereo not drawn) yielded an IC50 of 0.1 nM. This molecule also had an ED50 in the experiment with Mus musculus [5] of 1 µg/kg.
`COC(=O)N1CCN(C(=O)Cc2ccc(Cl)c(Cl)c2)C(CN2CCCC2)C1` (stereo not drawn): the ED50 with Mus musculus [6] was found to be 0.25 µg/kg; in the experiment with Rattus norvegicus [8], 0.93 µg/kg; in the experiment with Mus musculus [9], 0.52 µg/kg; in the experiment on Mus musculus [10], 12 µg/kg. Besides, the IC50 on Mu-type opioid receptor was over 10000 nM. This molecule also yielded a pKB in [7] of 7.7.
The molecule `CCC(=O)N1CCN(C(=O)Cc2ccc(Cl)c(Cl)c2)C(CN2CCCC2)C1` (stereo not drawn) showed an ED50 with Mus musculus [11] of 50 µg/kg.
Regarding `COC(=O)/C=C1/CCN(CC2CN(C(=O)OC)CCN2C(=O)Cc2ccc(Cl)c(Cl)c2)C1` (stereo not drawn), the ED50 in the experiment on Mus musculus [12] turned out to be 4 µg/kg.
In the experiment on Mus musculus [13], `CCCC(=O)N1CCN(C(=O)Cc2ccc(Cl)c(Cl)c2)C(CN2CCCC2)C1` (stereo not drawn) yielded an ED50 of 410 µg/kg.
The molecule `CCCOC(=O)N1CCN(C(=O)Cc2ccc(Cl)c(Cl)c2)C(CN2CCCC2)C1` (stereo not drawn) gave an ED50 in the experiment with Mus musculus [14] of 680 µg/kg.
Same read-out and setting: the value for `CN1CC[C@]23c4c5ccc(O)c4O[C@H]2[C@@H](O)C=C[C@H]3[C@H]1C5` [MORPHINE] was 470 µg/kg.
Regarding `COC(=O)N1CCN(C(=O)Cc2ccc(Cl)c(Cl)c2)C(CN(C)C)C1` (stereo not drawn), the 50% effect level in the experiment with Mus musculus [15] (ED50) was put at a dose of 16 µg/kg.
With `O=CN1CCN(C(=O)Cc2ccc(Cl)c(Cl)c2)C(CN2CCCC2)C1` (stereo not drawn), the 50% effect level with Mus musculus [16] (ED50) was put at a dose of 230 µg/kg.
In the experiment on Mus musculus [17], `CCOC(=O)N1CCN(C(=O)Cc2ccc(Cl)c(Cl)c2)C(CN2CCCC2)C1` (stereo not drawn) returned an ED50 of 10 µg/kg.
Take `COC(=O)/C=C1\CCN(CC2CN(C(=O)OC)CCN2C(=O)Cc2ccc(Cl)c(Cl)c2)C1` (stereo not drawn): the ED50 with Mus musculus [18] worked out at 100 µg/kg.
Take `C=CC(=O)N1CCN(C(=O)Cc2ccc(Cl)c(Cl)c2)C(CN2CCCC2)C1` (stereo not drawn): the ED50 in the experiment with Mus musculus [19] turned out to be 20 µg/kg.
`COC(=O)N1CCN(C(=O)Cc2ccc(Cl)c(Cl)c2)C(CN2CCC(=O)C2)C1` (stereo not drawn) gave an ED50 in the experiment on Mus musculus [20] of 23 µg/kg.
Molecule `COC(=O)N1CCN(C(=O)Cc2ccc(Cl)c(Cl)c2)C(CN2CCC(O)C2)C1` (stereo not drawn) yielded an ED50 in the experiment with Mus musculus [21] of 44 µg/kg.

(Values after ChEMBL document CHEMBL1127048, “A potent new class of kappa-receptor agonist: 4-substituted 1-(arylacetyl)-2-[(dialkylamino)methyl]piperazines” (J Med Chem, 1993).)
